Measurements pooled from the literature.
Each line is one published result; the experiments were not run side by side.
Target: Testis-specific serine/threonine-protein kinase 1 (TSSK1B, Homo sapiens, UniProt Q9BXA7)
Residues used in one study (Q9BXA7 1-367): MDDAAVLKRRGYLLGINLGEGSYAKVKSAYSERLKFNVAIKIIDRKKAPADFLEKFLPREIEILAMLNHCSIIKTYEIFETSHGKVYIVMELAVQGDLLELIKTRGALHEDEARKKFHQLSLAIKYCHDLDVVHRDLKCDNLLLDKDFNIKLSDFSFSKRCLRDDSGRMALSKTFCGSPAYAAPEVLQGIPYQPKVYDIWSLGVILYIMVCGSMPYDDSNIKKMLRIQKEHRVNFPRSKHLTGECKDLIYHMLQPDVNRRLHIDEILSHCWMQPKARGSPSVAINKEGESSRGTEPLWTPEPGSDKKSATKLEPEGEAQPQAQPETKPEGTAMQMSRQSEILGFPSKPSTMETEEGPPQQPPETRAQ

With `O=C(N1CCS(=O)(=O)CC1)N1C[C@H](c2ccc(OC(F)(F)F)cc2)C[C@H](c2nc(C3CC3)no2)C1` the remaining binding was 95% (cell-free assay, competition with immobilised ligand; 1 µM).
With `O=C(NCC1CCOCC1)c1n[nH]cc1NC(=O)c1c(F)cccc1F` the remaining binding was 97% (binding, competition with immobilised ligand; 1 µM).
`NS(=O)(=O)c1cc(NC(=O)Cc2ccccc2)ccc1Oc1cccc(Cl)c1` gave a remaining binding of 100% (cell-free assay, competition with immobilised ligand; 1 µM).
For `C[C@@H]1CN(c2ccc3ncc(-c4ccc5[nH]nc(C6CC6)c5c4)n3n2)C[C@H](C)O1`, the remaining binding was 100% (binding, competition with immobilised ligand; 0.5 µM).
`F[C@@H]1CCN(c2nccc(-c3cnn4ncccc34)n2)C1` gave a remaining binding of 100% (binding; 1 µM).
The remaining binding of `COc1ccc2cc(OCC3(C(=O)O)CN(C(=O)c4ccc(F)cc4)C3)ccc2c1` is reported as 100% (cell-free assay, competition with immobilised ligand; 1 µM).
`Cc1cnn2ncc(-c3ccnc(N(C)C)n3)c2c1` gave a remaining binding of 100% (binding; 1 µM).
For `COc1cnc(Nc2cccc(S(N)(=O)=O)c2)nc1N1CCN(c2ccccc2)C(=O)C1`, the remaining binding was 92% (binding, competition with immobilised ligand; 1 µM).
`COc1ncc2cc3ccccc3nc2c1C#N` gave a remaining binding of 97% (cell-free assay, competition with immobilised ligand; 5 µM).
With `C[C@@H]1CCN(c2nccc(-c3cnn4ncccc34)n2)C1` the remaining binding was 100% (binding; 1 µM).
The remaining binding of `CNC(=O)[C@@H]1CC[C@@H](n2c(-c3ccc4cnccc4c3)nc3ccc(C(=O)NCc4cccc(C(N)=O)c4)cc32)C1` is reported as 93% (binding, competition with immobilised ligand; 1 µM).
With `FC(F)(F)Oc1cccc(-c2cnc3ccc(-c4ccncc4)nn23)c1` the remaining binding was 83% (binding, competition with immobilised ligand; 5 µM).
`O=C(NS(=O)(=O)c1ccc(NCC2CCOCC2)c([N+](=O)[O-])c1)c1ccc(N2CCN(Cc3ccc(C(F)(F)F)cc3-c3ccc(Cl)cc3)CC2)cc1Oc1cnc2[nH]ccc2c1` has a remaining binding of 100% (cell-free assay, competition with immobilised ligand; 1 µM).
`N[C@@H]1CCN(c2nccc(-c3cnn4ncccc34)n2)C1` gave a remaining binding of 97% (binding; 1 µM).
For `O=C(NCCCN1CCOCC1)c1ccc(Nc2nccc(-c3cc4ccccc4s3)n2)cc1`, the remaining binding was 93% (binding, competition with immobilised ligand; 1 µM).
With `CNC(=O)Nc1ccc2c(c1)CC[C@@]21OC(=O)N(CC(=O)N(Cc2ccc(F)cc2)[C@@H](C)C(F)(F)F)C1=O` the remaining binding was 84% (cell-free assay, competition with immobilised ligand; 1 µM).
The remaining binding of `Nc1ncc2c(n1)-c1c([nH]c3ccc(C#CC4CC4)cc13)CCCC2` is reported as 100% (binding, competition with immobilised ligand; 1 µM).
The remaining binding of `O=C(c1ccc(Nc2nccc(-c3cc4ccccc4s3)n2)cc1)N1CCC(N2CCCC2)CC1` is reported as 100% (binding, competition with immobilised ligand; 1 µM).
`COc1ccc2c(c1)O[C@@H](c1ccc(OC)c(OC)c1)C[C@H]2NC(=O)C1(c2ccc3c(c2)OC(F)(F)O3)CC1` gave a remaining binding of 100% (cell-free assay, competition with immobilised ligand; 1 µM).
`c1cnn2ncc(-c3ccnc(N4CCC45COC5)n3)c2c1` gave a remaining binding of 65% (binding; 1 µM).
With `Cc1noc([C@H]2C[C@@H](c3ccc(C(F)(F)F)cc3)CN(C(=O)N3CCS(=O)(=O)C3)C2)n1` the remaining binding was 100% (cell-free assay, competition with immobilised ligand; 1 µM).
`CN(c1nccc(-c2cnn3ncccc23)n1)C1CC1` gave a remaining binding of 100% (binding; 1 µM).
With `Cc1cnc(Nc2ccc(C(=O)N3CCC(N4CCCC4)CC3)cc2)nc1-c1cc2ccccc2s1` the remaining binding was 85% (binding, competition with immobilised ligand; 1 µM).
For `CCC(=N\O)/C(C)=C/c1ccc(F)cc1`, the remaining binding was 82% (cell-free assay, competition with immobilised ligand; 1 µM).
With `CN(C)c1nccc(-c2cnn3ncccc23)n1` the remaining binding was 100% (binding; 1 µM).
